Values after ≈ are worked out from the molar mass of the structure shown. Values belong to the molecule of their own block, whether it stands above or below them.
Legend:
[1] = target: T1, Melanin-concentrating hormone receptor 1 (Homo sapiens, UniProt Q99705); assay: Displacement of [3H]4-(benzyloxy)-1-(1-(2-(pyrrolidin-1-yl)ethyl)-1H-indazol-5-yl)pyridin-2(1H)-one from MCH-1 receptor expressed in CHO-K1 cells; type: cell-based
How it was run: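 Membranes from stable CHO-K1 cells expressing human MCH-1 receptor (8.92 µg protein) incubated 60 min at 25 °C with 1.4 nM tritiated indazolyl-pyridinone radioligand ± test compound in 50 mM Tris–HCl, pH 7.4. Nonspecific binding defined with 50 µM of a piperazinylpropyl urea ligand. Values are means of at least two determinations, each within 40% of the mean.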

[2] = Ratio of drug level in brain to plasma in DIO mouse at 30 mg/kg, po; details: read-out: BPR
[3] = Aqueous solubility of the compound in PBS buffer at pH 7.4 after 24 hrs; type: physicochemical
How it was run: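 Solubility measured in PBS at pH 7.4 after a 24 h equilibration period.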

Mus musculus [4] = assay: Antiobesity activity in diet-induced obese mouse assessed as reduction in body weight at 30 mg/kg qd; type: functional; design: scale not given: the % may be the effect or the level left
How it was run: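 Male C57BL/6J diet-induced obese mice dosed orally once daily, 30 mg/kg in 1% methylcellulose in water, for 5 days. Body weight tracked daily; % difference from vehicle control on Day 6. Adjusted means, n = 8–10, ANCOVA with Day 1 body weight as covariate, then Dunnett's test.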

[5] = Drug level in DIO mouse brain at 30 mg/kg, po after 6 hrs; type: ADME, organism-based; design: dose 30 mg/kg, route oral; details: read-out: Drug uptake
How it was run: (§1)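 DIO mice given 30 mg/kg orally. Plasma (ng/mL) and brain (ng/g) concentrations measured 6 h post dose; AUC determined from 0 to 6 h.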

Cytochrome P450 3A4 = Cytochrome P450 3A4 (Homo sapiens, UniProt P08684); assay: Inhibition of CYP3A4; type: ADME
Cytochrome P450 3A4, sequence (P08684 whole entry): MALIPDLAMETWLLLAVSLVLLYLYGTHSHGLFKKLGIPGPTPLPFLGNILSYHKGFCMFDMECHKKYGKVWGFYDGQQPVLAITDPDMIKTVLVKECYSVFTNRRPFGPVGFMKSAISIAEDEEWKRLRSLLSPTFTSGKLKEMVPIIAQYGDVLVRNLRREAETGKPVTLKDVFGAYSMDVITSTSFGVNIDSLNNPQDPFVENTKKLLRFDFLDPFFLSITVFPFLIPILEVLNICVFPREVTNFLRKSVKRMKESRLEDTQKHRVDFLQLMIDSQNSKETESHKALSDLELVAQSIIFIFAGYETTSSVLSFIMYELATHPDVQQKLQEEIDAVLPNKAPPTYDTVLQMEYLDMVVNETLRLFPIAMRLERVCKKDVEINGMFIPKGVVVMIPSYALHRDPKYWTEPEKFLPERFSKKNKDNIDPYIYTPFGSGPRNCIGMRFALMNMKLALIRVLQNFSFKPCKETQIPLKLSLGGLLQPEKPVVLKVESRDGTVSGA

Cytochrome P450 2B6 = target: T2, Cytochrome P450 2B6 (Homo sapiens, UniProt P20813); assay: Inhibition of CYP2B6; type: ADME
T2 sequence (P20813 whole entry): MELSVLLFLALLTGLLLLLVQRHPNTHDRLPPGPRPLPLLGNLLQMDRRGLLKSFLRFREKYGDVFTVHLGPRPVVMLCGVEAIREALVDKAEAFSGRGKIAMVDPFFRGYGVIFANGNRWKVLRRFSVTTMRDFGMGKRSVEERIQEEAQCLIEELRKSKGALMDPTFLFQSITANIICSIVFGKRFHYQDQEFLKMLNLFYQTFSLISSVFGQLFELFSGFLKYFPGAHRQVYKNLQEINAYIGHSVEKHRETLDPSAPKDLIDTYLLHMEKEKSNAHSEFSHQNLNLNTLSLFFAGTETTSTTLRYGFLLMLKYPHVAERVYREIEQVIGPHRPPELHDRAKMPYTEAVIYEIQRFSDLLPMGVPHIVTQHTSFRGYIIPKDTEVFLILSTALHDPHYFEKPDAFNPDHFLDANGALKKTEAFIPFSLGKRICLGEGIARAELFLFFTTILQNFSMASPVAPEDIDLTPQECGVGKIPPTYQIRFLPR

[6] = target: T1, Melanin-concentrating hormone receptor 1; assay: Antagonist activity at MCH-1 receptor; type: functional
How it was run: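 Functional antagonism read as Ca2+ mobilization in an Aequorin cell line expressing recombinant MCH-1 receptor, run by a contract lab.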

[7] = Half life in mouse liver microsome; type: ADME; details: liver microsomes
How it was run: (§2)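 Half-life in mouse or human liver microsomes, reported in min.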

[8] = Ionisation constant for the compound; type: physicochemical
[9] = AUC (0 to 6 hrs) in DIO mouse at 30 mg/kg, po; type: ADME, organism-based; design: time < 6 hr, dose 30 mg/kg, route oral; details: plasma; how it was run: as §1
Cytochrome P450 2D6 = Cytochrome P450 2D6 (Homo sapiens, UniProt P10635); assay: Inhibition of CYP2D6; type: ADME
Cytochrome P450 2D6, sequence (P10635 whole entry): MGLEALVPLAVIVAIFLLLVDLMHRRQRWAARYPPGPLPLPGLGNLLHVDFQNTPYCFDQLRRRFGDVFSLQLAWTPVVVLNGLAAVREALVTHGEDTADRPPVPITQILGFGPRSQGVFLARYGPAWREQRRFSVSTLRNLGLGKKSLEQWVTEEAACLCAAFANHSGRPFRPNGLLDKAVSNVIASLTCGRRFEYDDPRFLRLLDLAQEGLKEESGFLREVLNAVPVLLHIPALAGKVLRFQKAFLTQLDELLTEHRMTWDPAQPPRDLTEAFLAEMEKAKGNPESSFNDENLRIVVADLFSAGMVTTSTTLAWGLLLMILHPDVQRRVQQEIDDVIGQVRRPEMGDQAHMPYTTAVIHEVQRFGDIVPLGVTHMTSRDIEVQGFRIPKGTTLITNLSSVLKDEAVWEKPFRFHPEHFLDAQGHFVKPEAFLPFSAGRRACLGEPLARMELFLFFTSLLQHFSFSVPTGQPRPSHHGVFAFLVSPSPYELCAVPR

[10] = Plasma protein binding in DIO mouse at 30 mg/kg, po; type: ADME, organism-based; design: dose 30 mg/kg, route oral; details: read-out: PPB (converted)
How it was run: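 Mouse plasma protein binding determined by ultrafiltration.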

Cytochrome P450 1A2 = target: T3, Cytochrome P450 1A2 (Homo sapiens, UniProt P05177); assay: (§3) Inhibition of CYP1A2; type: ADME
T3 sequence (P05177 whole entry): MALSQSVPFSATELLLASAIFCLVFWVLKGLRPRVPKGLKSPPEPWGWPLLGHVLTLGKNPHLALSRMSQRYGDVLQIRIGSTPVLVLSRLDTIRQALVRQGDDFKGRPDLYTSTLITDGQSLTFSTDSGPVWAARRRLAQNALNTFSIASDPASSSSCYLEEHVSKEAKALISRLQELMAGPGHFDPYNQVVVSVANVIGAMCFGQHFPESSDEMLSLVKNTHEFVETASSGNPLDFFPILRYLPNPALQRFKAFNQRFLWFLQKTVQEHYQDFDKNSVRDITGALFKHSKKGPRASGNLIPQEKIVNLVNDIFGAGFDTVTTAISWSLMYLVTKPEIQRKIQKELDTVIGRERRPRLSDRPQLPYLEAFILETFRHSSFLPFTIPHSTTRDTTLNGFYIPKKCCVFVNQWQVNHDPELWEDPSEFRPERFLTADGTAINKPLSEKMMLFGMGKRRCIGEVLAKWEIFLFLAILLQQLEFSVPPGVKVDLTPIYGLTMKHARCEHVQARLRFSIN

[11] = Half life in human liver microsome; type: ADME; details: liver microsomes; how it was run: as §2
[12] = Drug level in DIO mouse plasma at 30 mg/kg, po after 6 hrs; type: ADME, organism-based; design: dose 30 mg/kg, route oral; how it was run: as §1
CYP1A2 = target: T4, CYP1A2 (Homo sapiens, UniProt P05177); assay: as §3; type: ADME
T4 sequence (P05177 whole entry): T3 sequence (P05177 whole entry)

Mus musculus [13] = assay: Antiobesity activity in diet-induced obese mouse assessed as reduction in body weight at 30 mg/kg bid; type: functional; design: scale not given: the % may be the effect or the level left
Mus musculus [14] = assay: Antiobesity activity in diet-induced obese mouse assessed as reduction in body weight at 60 mg/kg qd; type: functional; design: scale not given: the % may be the effect or the level left
[15] = Ratio of drug level in brain to plasma in lean mouse at 10 mg/kg, po; details: read-out: BPR
[16] = system: panel of 30 GPCRs and transporters (off-target); assay: Inhibition of panel of 30 GPCRs and transporters at 1 uM
[17] = Stability in human liver microsome assessed as compound remaining after 1 hr; type: ADME; details: liver microsomes, read-out: Stability
How it was run: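 Human liver microsome incubation; percentage of parent remaining after 1 h.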

Cytochrome P450 2C9 = Cytochrome P450 2C9 (Homo sapiens, UniProt P11712)
Cytochrome P450 2C9, sequence (P11712 whole entry): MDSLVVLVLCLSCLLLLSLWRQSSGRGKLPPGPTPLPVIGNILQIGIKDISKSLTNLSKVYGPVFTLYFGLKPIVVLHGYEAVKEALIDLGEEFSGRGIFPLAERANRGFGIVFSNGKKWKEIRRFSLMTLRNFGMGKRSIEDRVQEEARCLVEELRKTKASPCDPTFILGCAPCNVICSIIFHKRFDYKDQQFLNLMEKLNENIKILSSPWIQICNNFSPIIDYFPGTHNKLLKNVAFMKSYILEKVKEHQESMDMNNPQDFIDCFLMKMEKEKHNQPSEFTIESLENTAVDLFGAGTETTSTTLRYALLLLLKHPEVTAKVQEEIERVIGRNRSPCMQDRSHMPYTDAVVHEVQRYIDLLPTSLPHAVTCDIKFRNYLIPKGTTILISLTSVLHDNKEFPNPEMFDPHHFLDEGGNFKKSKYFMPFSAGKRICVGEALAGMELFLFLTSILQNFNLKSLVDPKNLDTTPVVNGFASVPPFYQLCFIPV

Cytochrome P450 2C19 = Cytochrome P450 2C19 (Homo sapiens, UniProt P33261)
Cytochrome P450 2C19, sequence (P33261 whole entry): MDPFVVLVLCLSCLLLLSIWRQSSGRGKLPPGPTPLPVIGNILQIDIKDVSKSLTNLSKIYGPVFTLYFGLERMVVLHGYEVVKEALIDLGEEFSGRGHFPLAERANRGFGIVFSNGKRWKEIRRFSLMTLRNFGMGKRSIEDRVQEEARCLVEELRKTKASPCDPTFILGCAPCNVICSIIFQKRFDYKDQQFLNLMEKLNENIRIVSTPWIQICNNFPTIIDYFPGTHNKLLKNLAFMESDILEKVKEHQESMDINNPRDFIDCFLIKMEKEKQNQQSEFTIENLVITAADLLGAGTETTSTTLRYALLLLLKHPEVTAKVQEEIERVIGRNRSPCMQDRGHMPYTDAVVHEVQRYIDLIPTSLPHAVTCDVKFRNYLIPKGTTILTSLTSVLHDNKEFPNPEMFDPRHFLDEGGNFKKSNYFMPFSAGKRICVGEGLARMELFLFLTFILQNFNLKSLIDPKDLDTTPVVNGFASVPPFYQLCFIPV

T1 sequence (Q99705 whole entry): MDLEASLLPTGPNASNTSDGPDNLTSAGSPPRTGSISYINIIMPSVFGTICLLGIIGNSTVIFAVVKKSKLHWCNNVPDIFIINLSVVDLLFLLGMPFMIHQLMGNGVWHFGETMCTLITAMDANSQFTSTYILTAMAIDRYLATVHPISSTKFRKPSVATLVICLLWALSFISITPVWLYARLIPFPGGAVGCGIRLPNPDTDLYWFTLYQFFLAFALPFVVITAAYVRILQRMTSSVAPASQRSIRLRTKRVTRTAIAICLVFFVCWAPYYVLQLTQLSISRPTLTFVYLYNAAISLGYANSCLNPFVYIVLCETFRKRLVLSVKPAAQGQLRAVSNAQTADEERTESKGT

Ki [1]: 7.2 nM
SMILES: Cn1c2c(c3ccc(-n4ccc(-c5ccc(Cl)cc5Cl)cc4=O)cc31)CNCC2

Kp [2]: 0.51
solubility at 24 h [3]: > 500 µM
concentration at 6 h [5]: 4010 ng/mL
IC50 (Cytochrome P450 3A4): 12000 nM
IC50 (Cytochrome P450 2B6): > 10000 nM
IC50 [6]: 14.4 nM
half-life [7]: 8.03 h
Ki [1]: 4.9 nM
pKa [8]: 8.81
AUC(0-t) at 6 h [9]: 41300 ng·h/mL
IC50 (Cytochrome P450 2D6): > 10000 nM
fraction unbound [10]: 0.059
IC50 (Cytochrome P450 1A2): > 10000 nM
half-life [11]: 7.5 h
concentration at 6 h [12]: 8030 ng/mL
SMILES: Cn1c2c(c3ccc(-n4ccc(OCc5ccccc5)cc4=O)cc31)CCNC2
Activity (Mus musculus [4]): 9.1%

Ki [1]: 11 nM
SMILES: Cn1c2c(c3ccc(-n4ccc(-c5ccc(C(F)(F)F)cc5)cc4=O)cc31)CCNC2

Ki [1]: 7.6 nM
SMILES: COc1ccc(-c2ccn(-c3ccc4c5c(n(C)c4c3)CCNC5)c(=O)c2)c(C)c1

Ki [1]: 7 nM
SMILES: COc1cc(Cl)ccc1-c1ccn(-c2ccc3c4c(n(C)c3c2)CCNC4)c(=O)c1

Ki [1]: 17 nM
SMILES: COc1cc(Cl)ccc1-c1ccn(-c2ccc3c4c(n(C)c3c2)CNCC4)c(=O)c1

Ki [1]: 2.6 nM
SMILES: COc1ccc(-c2ccn(-c3ccc4c5c(n(C)c4c3)CCNC5)c(=O)c2)cc1

Ki [1]: 8.4 nM
SMILES: CSc1ccc(-c2ccn(-c3ccc4c5c(n(C)c4c3)CNCC5)c(=O)c2)cc1

Ki [1]: 14 nM
SMILES: COc1ccc(-c2ccn(-c3ccc4c5c(n(C)c4c3)CNCC5)c(=O)c2)cc1

Ki [1]: 128 nM
SMILES: Cn1c2c(c3ccc(-n4ccc(-c5ccc(Cl)cn5)cc4=O)cc31)CCNC2

Ki [1]: 11 nM
SMILES: Cn1c2c(c3ccc(-n4ccc(-c5ccc(Cl)cc5)cc4=O)cc31)CCNC2

Ki [1]: 14 nM
SMILES: COc1ccc(-c2ccn(-c3ccc4c5c(n(C)c4c3)CNCC5)c(=O)c2)c(C)c1

Ki [1]: 2.7 nM
SMILES: Cn1c2c(c3ccc(-n4ccc(-c5ccc(Cl)cc5)cc4=O)cc31)CNCC2

More lines, now with the values behind:

SMILES: CN1CCc2c(n(C)c3cc(-n4ccc(-c5ccc(Cl)cc5Cl)cc4=O)ccc23)C1
Ki [1]: 14 nM

SMILES: CN1CCc2c(n(C)c3cc(-n4ccc(-c5ccc(Cl)cc5)cc4=O)ccc23)C1
Ki [1]: 5.6 nM

SMILES: CN1CCc2c(n(C)c3cc(-n4ccc(OCc5ccc(Cl)cc5)cc4=O)ccc23)C1
Ki [1]: 7.6 nM

SMILES: CC(=O)N1CCc2c(c3ccc(-n4ccc(OCc5ccccc5)cc4=O)cc3n2C)C1
Ki [1]: 168 nM

SMILES: CN1CCc2c(n(C)c3cc(-n4ccc(OCc5ccccc5)cc4=O)ccc23)C1
solubility at 24 h [3]: 93 µM (≈ 37.2 µg/mL)
IC50 (Cytochrome P450 3A4): 24000 nM
IC50 (Cytochrome P450 2B6): > 10000 nM
half-life [7]: 1.05 h
Ki [1]: 5.2 nM
IC50 (Cytochrome P450 2D6): > 10000 nM
IC50 (Cytochrome P450 1A2): > 10000 nM
half-life [11]: > 16.7 h

SMILES: Cn1c2c(c3ccc(-n4ccc(OCc5ccc(Cl)cc5)cc4=O)cc31)CNCC2
Ki [1]: 4.2 nM

SMILES: Cn1c2c(c3ccc(-n4ccc(-c5ccccc5)cc4=O)cc31)CNCC2
Ki [1]: 15 nM

SMILES: Cn1c2c(c3ccc(-n4ccc(-c5ccc(C(F)(F)F)cc5)cc4=O)cc31)CNCC2
Ki [1]: 4.2 nM

SMILES: CN1CCc2c(c3ccc(-n4ccc(-c5ccc(F)cc5)cc4=O)cc3n2C)C1
Ki [1]: 7.8 nM

SMILES: O=c1cc(OCc2ccccc2)ccn1-c1ccc2c(cnn2CCN2CCCC2)c1
Kp [2]: 0.72
concentration at 6 h [5]: 1380 ng/mL
pKa [8]: 8.63
AUC(0-t) at 6 h [9]: 14800 ng·h/mL
fraction unbound [10]: 0.086
IC50 (CYP1A2): > 10000 nM
Activity (Mus musculus [13]): 6%
concentration at 6 h [12]: 1950 ng/mL
Activity (Mus musculus [14]): 2.8%

SMILES: CSc1ccc(-c2ccn(-c3ccc4c5c(n(C)c4c3)CCNC5)c(=O)c2)cc1
Ki [1]: 2.4 nM

SMILES: Cn1c2c(c3ccc(-n4ccc(OCc5ccc(C(F)(F)F)cc5)cc4=O)cc31)CNCC2
Ki [1]: 6.7 nM

SMILES: Cn1c2c(c3ccc(-n4ccc(OCc5ccccc5)cc4=O)cc31)CN(CCO)CC2
Ki [1]: 3.6 nM

SMILES: CN1CCc2c(n(C)c3cc(-n4ccc(OCc5ccc(C(F)(F)F)cc5)cc4=O)ccc23)C1
Ki [1]: 25 nM

SMILES: CN1CCc2c(c3ccc(-n4ccc(OCc5ccccc5)cc4=O)cc3n2C)C1
solubility at 24 h [3]: 110 µM (≈ 43.9 µg/mL)
Activity (Mus musculus [4]): 7.2%
IC50 (Cytochrome P450 3A4): 67000 nM
IC50 (Cytochrome P450 2B6): > 10000 nM
Kp [15]: 0.9
half-life [7]: > 16.7 h
Ki [1]: 4.5 nM
AUC(0-t) at 6 h [9]: 27000 ng·h/mL
IC50 (Cytochrome P450 2D6): > 10000 nM
fraction unbound [10]: 0.016
IC50 (Cytochrome P450 1A2): > 10000 nM
half-life [11]: 12.8 h
inhibition [16]: < 55%
concentration at 6 h [12]: 5030 ng/mL

SMILES: Cn1c2c(c3ccc(-n4ccc(OCc5ccccc5)cc4=O)cc31)CNCC2
solubility at 24 h [3]: 470 µM (≈ 181 µg/mL)
IC50 (Cytochrome P450 3A4): 68000 nM
IC50 (Cytochrome P450 2B6): > 10000 nM
remaining at 1 h [17]: 98.4%
IC50 (Cytochrome P450 2C9): > 10000 nM
Ki [1]: 3.8 nM
IC50 (Cytochrome P450 2D6): > 10000 nM
IC50 (Cytochrome P450 1A2): > 10000 nM
IC50 (Cytochrome P450 2C19): > 10000 nM
half-life [11]: 7.7 h

SMILES: CN1CCc2c(n(C)c3cc(-n4ccc(-c5ccc(F)cn5)cc4=O)ccc23)C1
Ki [1]: 708 nM

— ChEMBL document CHEMBL1287681, “Tetrahydrocarboline analogs as MCH-1 antagonists” (Bioorg Med Chem Lett, 2010)
